Experimental data from different studies.
Compare with care: the assays were run in different laboratories.
Read-out: cell growth or viability

Cc1nc(-c2cn3c(n2)-c2ccc(-c4cnn(C(C)(C)C(N)=O)c4)cc2OCC3)n(C(C)C)n1 — IC50 (SW48; ATP luminescence; 96 h): 21.5 nM
CCN1C(=O)N(c2c(F)c(OC)cc(OC)c2F)Cc2cnc3[nH]c(CN4CCOCC4)cc3c21 — IC50 (MFE-296; ATP luminescence; 96 h): 56 nM
CC(C)C[C@H](NC(=O)[C@H](Cc1ccccc1)NC(=O)c1cnccn1)B(O)O — IC50 (SK-N-FI; ATP luminescence): 13 nM
CNc1ncc2cc(-c3ccc(-c4cccc(C)n4)cc3Cl)c(=O)n(C[C@H]3OC[C@H](N)CO3)c2n1 — IC50 (BXPC-3; MTT; 24 h): 20300 nM
C=C(C)[C@@H]1CC[C@]2(C(=O)O)CC[C@]3(C)[C@H](CC[C@@H]4[C@@]5(C)CC[C@H](O)C(C)(C)[C@@H]5CC[C@]43C)[C@@H]12 — IC50 (DLD-1; 48 h): 20000 nM
CN(C)C/C=C/C(=O)Nc1cc2c(Nc3ccc(F)c(Cl)c3)ncnc2cc1O[C@H]1CCOC1 — IC50 (SW620/AD300; MTT; 72 h): 4300 nM
COc1cccc2c1C(=O)c1c(O)c3c(c(O)c1C2=O)C[C@@](O)(C(=O)CO)C[C@@H]3O[C@H]1C[C@H](N)[C@H](O)[C@H](C)O1 — IC50 (SK-MEL; neutral red; 48 h): 0.7 µg/mL
CC(=O)O[C@H]1C(=O)[C@@]2(C)[C@H]([C@H](OC(=O)c3ccccc3)[C@]3(O)C[C@H](OC(=O)[C@H](O)[C@@H](NC(=O)c4ccccc4)c4ccccc4)C(C)=C1C3(C)C)[C@]1(OC(C)=O)CO[C@@H]1C[C@@H]2O — IC50 (BXPC-3; fluorescence; 72 h): 4 nM
CCN1CCN(c2ccc(Nc3cc(N(C)C(=O)Nc4c(Cl)c(OC)cc(OC)c4Cl)ncn3)cc2)CC1 — IC50 (MFE-296; ATP luminescence; 96 h): 52.5 nM
Cc1nc(Nc2ncc(C(=O)Nc3c(C)cccc3Cl)s2)cc(N2CCN(CCO)CC2)n1 — IC50 (BXPC-3; MTT): 46 nM
CN(C(=O)COC(=O)/C=C/c1cccc([N+](=O)[O-])c1)C1CCS(=O)(=O)C1 (centres unmarked) — IC50 (DLD-1; ATP luminescence; 48 h): 1600 nM
CCN(CC)CCCC(C)Nc1cnc(C(=O)Nc2cc(F)cc3cccnc23)cn1 (centres unmarked) — IC50 (BXPC-3; MTT): 7300 nM
Cc1ccc2[nH]c(=O)c3cc(C(=O)NCCCN(C)Cc4ccccc4)sc3c2c1 — IC50 (BXPC-3; MTT; 24 h): 10100 nM
COc1cc(Nc2nccc(-c3cnn4nc(OC)ccc34)n2)cc(C(F)(F)F)c1 — IC50 (DLD-1; ATP luminescence): 530 nM
